# Calls of active or inactive are those of the source. The calls are words filed in the database; no cut-off is given here.
# Legend:
# MX1 [1] = assay: Antitumor activity against human MX1 cells xenografted in athymic nude Swiss mouse assessed as tumor growth inhibition at 30 mg/kg, iv every two days for three times followed by 40 mg/kg, iv every two days for 5 times relative to control; type: functional; parameters: scale not given: the % may be the effect or the level left
# CCRF-CEM [2] = assay: Cytotoxicity against human vinblastine-resistant CCRF-CEM cells after 72 hrs by XTT assay; type: functional, cell-based
# Summary of the method: (§1)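 CCRF-CEM and its Taxol- and vinblastine-resistant sublines were incubated 72 h, then given phenazine methosulfate-XTT for 6 h at 37 °C. Absorbance was read at 450 and 630 nm. IC50 came from median-effect analysis of dose-effect data at six or seven concentrations.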
# CCRF-CEM [3] = assay: Cytotoxicity against human taxol-resistant CCRF-CEM cells after 72 hrs by XTT assay; type: functional, cell-based; summary of the method: as §1
# Mus musculus [4] = assay: Toxicity in human MX1 cells xenografted athymic nude Swiss mouse assessed as mouse mortality at 30 mg/kg, iv every two days for three times followed by 40 mg/kg, iv every two days for 5 times; type: organism-based; conditions: in vivo
# Nucleic Acid = assay: Induction of pEGFP-N1 plasmid DNA interstrand cross-linking at 1 to 20 uM by alkaline agarose gel shift assay; type: nucleic-acid assay
# Summary of the method: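 pEGFP-N1 plasmid DNA (1500 ng) was incubated with compound (1, 10, 20 μM) in 3 mM NaCl/1 mM sodium phosphate pH 7.4/1 mM EDTA for 2 h at 37 °C. It was then BamHI-linearized, ethanol-precipitated and denatured in 0.5 N NaOH-10 mM EDTA. Samples were run on a 0.8% alkaline agarose gel at 4 °C, 18 V for 22 h, stained with ethidium bromide.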
# PC-3 [5] = assay: Anticancer activity against human PC3 cells xenografted in athymic nude Swiss mouse assessed as tumor growth inhibition at 55 mg/kg, iv every two days for six times relative to control; type: functional; parameters: scale not given: the % may be the effect or the level left
# Mus musculus [6] = assay: Toxicity in human PC3 cells xenografted athymic nude Swiss mouse assessed as body weight loss at 55 mg/kg, iv every two days for six times relative to control; type: organism-based, PC-3; parameters: dose 55 mg/kg, route intravenous; conditions: in vivo
# Mus musculus [7] = assay: Toxicity in human PC3 cells xenografted athymic nude Swiss mouse assessed as mouse mortality at 55 mg/kg, iv every two days for six times; type: organism-based, PC-3; parameters: dose 55 mg/kg, route intravenous; conditions: in vivo
# CCRF-CEM [8] = assay: Cytotoxicity against human CCRF-CEM cells after 72 hrs by XTT assay; type: functional, cell-based; summary of the method: as §1
# CCRF-CEM [9] = assay: Ratio of IC50 for human taxol-resistant CCRF-CEM cells to IC50 for human CCRF-CEM cells; type: functional
# Mus musculus [10] = assay: Toxicity in human MX1 cells xenografted athymic nude Swiss mouse assessed as body weight loss at 30 mg/kg, iv every two days for three times followed by 40 mg/kg, iv every two days for 5 times relative to control; type: organism-based; conditions: in vivo
# HCT-116 = assay: Cytotoxicity against human HCT116 cells after 72 hrs by SRB assay; type: functional, cell-based; conditions: HCT-116, 72 h
# Summary of the method: (§2)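 MX-1 and HCT-116 solid tumor cells were exposed 72 h, with growth read by SRB staining on a microplate spectrophotometer. IC50 came from median-effect analysis of dose-effect data at six or seven concentrations.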
# MX1 [11] = assay: Cytotoxicity against human MX1 cells after 72 hrs by SRB assay; type: functional, cell-based; conditions: MX1, 72 h; summary of the method: as §2
# [12] = Cytotoxicity against human H1299 cells after 72 hrs by Alamar blue assay; type: functional, cell-based; conditions: NCI-H1299, 72 h
# Summary of the method: (§3)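 H1299 and PC3 cells were exposed 72 h, then given Alamar blue for 6 h at 37 °C. Absorbance was read at 570 and 600 nm. IC50 came from median-effect analysis of dose-effect data at six or seven concentrations.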
# PC-3 [13] = assay: Cytotoxicity against human PC3 cells after 72 hrs by Alamar blue assay; type: functional, cell-based; conditions: PC-3, 72 h; summary of the method: as §3
# CCRF-CEM [14] = assay: Ratio of IC50 for human vinblastine-resistant CCRF-CEM cells to IC50 for human CCRF-CEM cells; type: functional
# MX1 [15] = assay: Antitumor activity against human MX1 cells xenografted in athymic nude Swiss mouse assessed as tumor growth inhibition at 50 and 60 mg/kg, iv every two days for three times followed by 70 mg/kg, iv every two days for two times relative to control; type: functional; parameters: scale not given: the % may be the effect or the level left
# Mus musculus [16] = assay: Toxicity in human MX1 cells xenografted athymic nude Swiss mouse assessed as body weight loss at 50 and 60 mg/kg, iv every two days for three times followed by 70 mg/kg, iv every two days for two times relative to control; type: organism-based; conditions: in vivo
# Mus musculus [17] = assay: Toxicity in human MX1 cells xenografted athymic nude Swiss mouse assessed as mouse mortality at 50 and 60 mg/kg, iv every two days for three times followed by 70 mg/kg, iv every two days for two times; type: organism-based; conditions: in vivo
# [18] = Cell cycle arrest in human H1299 cells assessed as accumulation at G2/M phase at 20 uM after 24 hrs using propidium iodide staining by flow cytometry (reference value: 21.5 +/- 0.6%); type: functional, cell-based; conditions: NCI-H1299
# Summary of the method: (§4)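 H1299 cells were exposed 24 h, then trypsinized, PBS-washed and fixed in ice-cold 70% ethanol for 30 min. They were stained with 4 μg/mL propidium iodide in PBS containing 1% Triton X-100 and 0.1 mg/mL RNase A. Cell-cycle distribution was read by flow cytometry.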
# [19] = Cell cycle arrest in human H1299 cells assessed as accumulation at sub G1 phase at 20 uM after 24 hrs using propidium iodide staining by flow cytometry (reference value: 8.8 +/- 6.9%); type: functional, cell-based; conditions: NCI-H1299; summary of the method: as §4
# [20] = Cell cycle arrest in human H1299 cells assessed as accumulation at S phase at 20 uM after 24 hrs using propidium iodide staining by flow cytometry (reference value: 24.9 +/- 3.3%); type: functional, cell-based; conditions: NCI-H1299; summary of the method: as §4
# Mus musculus [21] = assay: Toxicity in human MX1 cells xenografted athymic nude Swiss mouse assessed as mouse mortality at 30 mg/kg, iv every two days for three times followed by 35 mg/kg, iv every two days for 5 times; type: organism-based; conditions: in vivo
# [22] = Cell cycle arrest in human H1299 cells assessed as accumulation at sub G1 phase at 10 uM after 24 hrs using propidium iodide staining by flow cytometry (reference value: 8.8 +/- 6.9%); type: functional, cell-based; conditions: NCI-H1299; summary of the method: as §4
# [23] = Cell cycle arrest in human H1299 cells assessed as accumulation at G2/M phase at 5 uM after 24 hrs using propidium iodide staining by flow cytometry (reference value: 21.5 +/- 0.6%); type: functional, cell-based; conditions: NCI-H1299; summary of the method: as §4
# [24] = Cell cycle arrest in human H1299 cells assessed as accumulation at G1 phase at 5 uM after 24 hrs using propidium iodide staining by flow cytometry (reference value: 44.8 +/- 3%); type: functional, cell-based; conditions: NCI-H1299; summary of the method: as §4
# [25] = Cell cycle arrest in human H1299 cells assessed as accumulation at G1 phase at 20 uM after 24 hrs using propidium iodide staining by flow cytometry (reference value: 44.8 +/- 3%); type: functional, cell-based; conditions: NCI-H1299; summary of the method: as §4
# [26] = Cell cycle arrest in human H1299 cells assessed as accumulation at G1 phase at 10 uM after 24 hrs using propidium iodide staining by flow cytometry (reference value: 44.8 +/- 3%); type: functional, cell-based; conditions: NCI-H1299; summary of the method: as §4
# [27] = Cell cycle arrest in human H1299 cells assessed as accumulation at S phase at 10 uM after 24 hrs using propidium iodide staining by flow cytometry (reference value: 24.9 +/- 3.3%); type: functional, cell-based; conditions: NCI-H1299; summary of the method: as §4
# [28] = Cell cycle arrest in human H1299 cells assessed as accumulation at sub G1 phase at 5 uM after 24 hrs using propidium iodide staining by flow cytometry (reference value: 8.8 +/- 6.9%); type: functional, cell-based; conditions: NCI-H1299; summary of the method: as §4
# MX1 [29] = assay: Antitumor activity against human MX1 cells xenografted in athymic nude Swiss mouse assessed as tumor growth inhibition at 30 mg/kg, iv every two days for three times followed by 35 mg/kg, iv every two days for 5 times relative to control; type: functional; parameters: scale not given: the % may be the effect or the level left
# Mus musculus [30] = assay: Toxicity in human MX1 cells xenografted athymic nude Swiss mouse assessed as body weight loss at 30 mg/kg, iv every two days for three times followed by 35 mg/kg, iv every two days for 5 times relative to control; type: organism-based; conditions: in vivo
# [31] = Cell cycle arrest in human H1299 cells assessed as accumulation at G2/M phase at 10 uM after 24 hrs using propidium iodide staining by flow cytometry (reference value: 21.5 +/- 0.6%); type: functional, cell-based; conditions: NCI-H1299; summary of the method: as §4
# [32] = Cell cycle arrest in human H1299 cells assessed as accumulation at S phase at 5 uM after 24 hrs using propidium iodide staining by flow cytometry (reference value: 24.9 +/- 3.3%); type: functional, cell-based; conditions: NCI-H1299; summary of the method: as §4
Compound,IC50 (CCRF-CEM [2]),IC50 (CCRF-CEM [3]),Activity (Nucleic Acid),Activity (PC-3 [5]),Activity (Mus musculus [6]),Activity (Mus musculus [7]),IC50 (CCRF-CEM [8]),Ratio IC50 (CCRF-CEM [9]),IC50 (HCT-116),IC50 (MX1 [11]),IC50 [12],IC50 (PC-3 [13]),Ratio IC50 (CCRF-CEM [14]),other results
O=C(Nc1ccc(N(CCCl)CCCl)cc1)Nc1ccc2ncnc(Nc3cccc(Cl)c3F)c2c1,1.04 µM,1.55 µM,Active,69%,6%,Non-toxic,0.75 µM,2.07,3.84 µM,4.55 µM,5.52 µM,6.29 µM,1.39,Activity (MX1 [1]): 52%; Activity (Mus musculus [4]): Non-toxic; Activity (Mus musculus [10]): 6%
O=C(Nc1ccc(N(CCCl)CCCl)cc1)Nc1ccc2ncnc(Nc3ccc(F)c(Cl)c3)c2c1,1.14 µM,1.16 µM,–,–,–,–,1 µM,1.16,3.36 µM,5.38 µM,–,–,1.14,Activity (MX1 [15]): 72%; Activity (Mus musculus [16]): 5%; Activity (Mus musculus [17]): Non-toxic
O=C(Nc1ccc(N(CCCl)CCCl)cc1)Nc1ccc2ncnc(Nc3cccc(Cl)c3)c2c1,3.26 µM,4.56 µM,Active,27%,11%,Non-toxic,1.66 µM,2.75,7.46 µM,7.84 µM,10.5 µM,10.4 µM,1.96,Activity [18]: 12.9%; Activity [19]: 35.3%; Activity [20]: 23.5%; Activity (Mus musculus [21]): Non-toxic; Activity [22]: 7.5%; Activity [23]: 40%; Activity [24]: 30.5%; Activity [25]: 28.3%; Activity [26]: 34.8%; Activity [27]: 28.5%; Activity [28]: 8.9%; Activity (MX1 [29]): 62%; Activity (Mus musculus [30]): 3%; Activity [31]: 29.3%; Activity [32]: 20.6%
